# Assay results taken from ChEMBL document CHEMBL5257098, “Development and Characterization of Fluorescent Probes for the G Protein-Coupled Receptor 35” (ACS Med Chem Lett, 2023).
# Active and inactive are the calls of the source. The calls are words filed in the database; no cut-off is given here.
# What was measured:
# [1] = biological target: T1, G-protein coupled receptor 35 (Homo sapiens, UniProt Q9HC97); test: Competitive binding affinity to Nluc-fused human GPR35 expressed in CHO-K1 cells assessed as inhibition constant using furimazine as substrate incubated for 30 mins followed by substrate addition by in presence of 10-(4-(2-(4-(4-((2,8-dicarboxy-6-hydroxy-10-methylpyrido[3,2-g]quinolin-4-yl)oxy)butyl)-1H-1,2,3-triazol-1-yl)ethoxy)phenyl)-5,5-difluoro-2,7,9-trimethyl-5H-imidazo[1,2-c]pyrrolo[2,1-f][ …; assay type: cell-based
# [2] = biological target: T1, G-protein coupled receptor 35; test: Agonist activity at GPR-35 in human HT-29 cells incubated for 1 hr by DMR assay; assay type: cell-based
# [3] = biological target: T1, G-protein coupled receptor 35; test: Agonist activity at human GPR-35 over expressed in CHO-K1 cells incubated for 1 hr followed by zaprinast stimulation by DMR assay; assay type: cell-based; conditions: filed as agonist
# [4] = biological target: T1, G-protein coupled receptor 35; test: Agonist activity at GPR-35 in human HT-29 cells assessed as desensitization of zaprinast induced DMR response incubated for 1 hr followed by zaprinast stimulation; assay type: cell-based
# [5] = biological target: T1, G-protein coupled receptor 35; test: Agonist activity at GPR-35 in human HT-29 cells assessed as DMR response in presence of ML-145
# [6] = biological target: T1, G-protein coupled receptor 35; test: Agonist activity at GPR-35 in human HT-29 cells by DMR assay; assay type: cell-based
# In short: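 Label-free DMR was recorded in HT-29 cells endogenously expressing GPR35 across a range of probe concentrations. EC50 was taken from concentration–response curves. Values are mean ± SD of two independent measurements, each with four replicates.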
# [7] = biological target: T1, G-protein coupled receptor 35; test: Binding affinity to Nluc-fused human GPR35 expressed in CHO-K1 cells using furimazine as substrate incubated for 30 mins in presence of zaprinast followed by substrate addition by […] equilibrium binding assay; assay type: cell-based
# In short: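 CHO-K1 cells were transfected with human GPR35 carrying an N-terminal nano-luciferase tag. Fluorescent probes were added at varying concentrations for saturation BRET binding. […] Kd was derived from the data. Values are mean ± SD of three independent measurements, each in triplicate.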
# [8] = biological target: T1, G-protein coupled receptor 35; test: Reversible binding affinity to Nluc-fused human GPR35 expressed in CHO-K1 cells using furimazine as substrate incubated for 10 mins followed by addition of ML145 by kinetic assay; assay type: cell-based; conditions: filed as agonist
# In short: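 Kinetic BRET binding used CHO-K1 cells expressing NLUC-tagged human GPR35. The BRET emission ratio was followed after adding probe (5 nM). 10 min later, ML-145 (10 μM) was added to dissociate the probe.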
# T1 sequence (Q9HC97 whole entry, the tested form may be a part): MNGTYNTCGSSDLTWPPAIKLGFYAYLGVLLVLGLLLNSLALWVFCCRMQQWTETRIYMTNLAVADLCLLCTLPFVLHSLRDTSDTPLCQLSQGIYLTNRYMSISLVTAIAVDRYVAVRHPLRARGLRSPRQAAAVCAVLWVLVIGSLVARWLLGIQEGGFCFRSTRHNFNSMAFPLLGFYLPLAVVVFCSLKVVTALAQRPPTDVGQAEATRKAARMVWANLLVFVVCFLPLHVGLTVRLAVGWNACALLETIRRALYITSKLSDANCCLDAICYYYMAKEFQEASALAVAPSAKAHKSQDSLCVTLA
Compound,Ki [1],Activity [3],IC50 [4],IC50 [5],EC50 [6],Kd [7],also measured
COC(=O)c1cnn(-c2ccc(F)cc2F)c1/C=N/NC(=S)NC(C)(C)C,236 nM,–,–,–,–,–,–
O=c1oc2c([N+](=O)[O-])c(O)c(Br)cc2cc1-c1nnn[nH]1,51 nM,–,–,–,–,–,EC50 [2]: 6 nM
O=C(O)c1cc(C(=O)O)c2c(n1)C(=O)C(=O)c1cc(C(=O)O)[nH]c1-2 [PYRROLOQUINOLINE QUINONE],332 nM,–,–,–,–,–,–
CC1=CC(C)=[N+]2C1=C(c1ccc(OCCn3cc(CCCCCOc4cc(C(=O)O)nc5c(C)c6nc(C(=O)O)cc(O)c6cc45)nn3)cc1)c1nc(C)cn1[B-]2(F)F,–,Active,5.6 nM,398 nM,42.2 nM,8.3 nM,–
CC1=CC(C)=[N+]2C1=C(c1ccc(OCCn3cc(CCOCCOc4cc(C(=O)O)nc5c(C)c6nc(C(=O)O)cc(O)c6cc45)nn3)cc1)c1nc(C)cn1[B-]2(F)F,–,Active,7.8 nM,769 nM,58.8 nM,17.9 nM,–
Cc1c2[nH]c(C(=O)O)cc(=O)c2cc2c(=O)cc(C(=O)O)[nH]c12,6 nM,–,–,–,–,–,–
CC1=CC(C)=[N+]2C1=C(c1ccc(OCCn3cc(CCCCOc4cc(C(=O)O)nc5c(C)c6nc(C(=O)O)cc(O)c6cc45)nn3)cc1)c1nc(C)cn1[B-]2(F)F,–,Active,9.4 nM,542 nM,49.5 nM,3.9 nM,Activity [8]: Active
COc1ccc(C(=O)Nc2cc(Br)ccc2-c2nnn[nH]2)cc1,10 nM,–,–,–,–,–,–
O=C(O)c1cc2cc(Br)c(O)c(Br)c2oc1=O,352 nM,–,–,–,–,–,–
CC1=CC(C)=[N+]2C1=C(c1ccc(OCCn3cc(CCCOc4cc(C(=O)O)nc5c(C)c6nc(C(=O)O)cc(O)c6cc45)nn3)cc1)c1nc(C)cn1[B-]2(F)F,–,Active,9.6 nM,1030 nM,80.8 nM,7.4 nM,–
O=C(O)c1cc(=O)c2c(OCC(O)COc3cccc4oc(C(=O)O)cc(=O)c34)cccc2o1 [CROMOLYN],2970 nM,–,–,–,–,–,–
